The list is not random: actives were taken first. Their share in the collection is about 3.1%.
NadD inh – blocks S. aureus nicotinate mononucleotide adenylyltransferase; inhibition, % at 20 µM; actives 0.78% (n = 360,000); AID 602399; purified NadD enzyme, colorimetric absorbance read-out; in the data active = inhibition above about 26%
PP5 inh – PP5 (human) phosphatase inhibition. purified PP5c, OMFP substrate fluorescence. inhibition, % at 6.7 µM. actives 0.18% (n = 320,000). AID 1987;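 active = inhibition above the campaign's mean inhibition across all tested compounds plus 3 SD, cut at about 9.5% in these data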;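 also: 0% = DMSO only and 100% = 100 µM cantharidin control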
Target sequence (P53041 whole entry, looked up): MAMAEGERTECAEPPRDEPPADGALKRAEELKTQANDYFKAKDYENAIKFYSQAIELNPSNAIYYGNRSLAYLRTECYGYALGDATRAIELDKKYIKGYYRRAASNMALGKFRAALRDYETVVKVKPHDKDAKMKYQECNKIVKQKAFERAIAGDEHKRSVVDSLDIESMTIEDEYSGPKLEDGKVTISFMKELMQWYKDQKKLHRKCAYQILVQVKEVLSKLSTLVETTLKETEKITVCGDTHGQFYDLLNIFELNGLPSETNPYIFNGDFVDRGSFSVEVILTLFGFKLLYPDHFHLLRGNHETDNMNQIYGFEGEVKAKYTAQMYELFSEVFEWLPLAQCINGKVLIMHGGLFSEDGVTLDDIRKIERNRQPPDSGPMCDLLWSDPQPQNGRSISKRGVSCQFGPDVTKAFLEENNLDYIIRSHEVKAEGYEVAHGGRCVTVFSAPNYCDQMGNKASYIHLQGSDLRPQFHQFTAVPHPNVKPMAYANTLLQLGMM
Myeloid diff MLP – promotes myeloid progenitor differentiation | actives 1% (n = 360,000) | calls only at 10 µM | ER-HoxA9 myeloid progenitors, lysozyme-GFP differentiation, flow cytometry | AID 624256;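 active = normalized GFP-positive differentiation at or above the plate's own cutoff, the solvent-only control mean plus 3 SD; inconclusive = no clear call, values can overlap the other calls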;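 also: cells exposed to compound for four days before flow analysis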
HCV core dimer – blocks dimerization of HCV core protein | TR-FRET GST/Flag-core106 dimerization, 1536-well | inhibition, % at 5 µM | actives 0.33% (n = 300,000) | AID 1899;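 active = inhibition above the mean of all tested compounds plus 3 SD, set per screening campaign, cut at about 45% in these data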
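Assay system: GST-tagged and Flag-tagged HCV core protein residues 1-106 / Times: compound-protein-antibody incubation 4 h at 22.5 °C / Signal: time-resolved FRET, ex 340 nm, em 617 and 671 nm / Evaluation: % inhibition based on acceptor/donor emission ratio / Benchmarks: wells lacking GST-core106 and wells with excess unlabelled core106 / Repeats: singlicate, one well per compound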
Fh CTSL1 inh – counter-screen for PFM18AAP inhibitors: inhibitors of F. hepatica cathepsin L1 | recombinant F. hepatica cathepsin L1, Z-Leu-Arg-MCA fluorescence | inhibition, % at 5.96 µM | actives 0.49% (n = 300,000);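 active = inhibition above the mean of all tested compounds plus 3 SD, set per screening campaign, cut at about 17% in these data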;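 also: 0% = plate median of test compound wells and 100% = 1 µM Z-Phe-Ala-diazomethylketone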
PP1 inh – PP1-alpha (human) inhibition in PP5 counter-screen. P62136. purified PP1alpha, OMFP fluorescence. inhibition, % at 6.7 µM. actives 0.9% (n = 320,000);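 active = inhibition above the mean inhibition of all tested compounds plus 3 SD, computed separately for each screening campaign, cut at about 15% in these data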
The depositor's hits bear a star; i = inactive; ? = inconclusive; . = no result shown; + = active, no number.

SMILES | NadD inh | PP5 inh | Myeloid diff MLP | HCV core dimer | Fh CTSL1 inh | PP1 inh
CN(C)CCCN(C(=O)/C=C/c1cccs1)c1nc2ccc(F)cc2s1 | -4 | 3 | + | -2 | 4 | -3
Cc1ccc(S(=O)(=O)N(C)CC(=O)NNC(=O)CCNS(=O)(=O)c2cccc(C)c2)cc1 | -7 | . | i | . | . | .
CCOC(=O)N1CCC(NC(=O)CS(=O)(=O)Cc2nc(-c3ccccc3C)oc2C)CC1 | 2 | 2 | + | -58 | -1 | 1
CCOC(=O)c1c(C)[nH]c(C)c1C(=O)COC(=O)/C=C/c1ccc(OC(F)F)cc1 | -4 | 0 | + | 1 | -2 | -1
Cc1ccc(-c2csc(N)n2)cc1 | 0 | . | i | . | . | .
Cc1ccc(C(=O)N2CCOCC2)cc1S(=O)(=O)N1CCCCC1 | -1 | 3 | i | -23 | 3 | 5
CCOc1ccccc1NC(=O)C1C2C=CC(C2)C1C(=O)O (centres undefined) | 2 | 1 | i | -2 | 4 | -2
COc1ccccc1C(=O)Nc1ccc(-c2nnn(CC(=O)NCc3ccco3)n2)cc1 | 9 | -1 | ? | 19 | 0 | 16*
Oc1c(Br)cc2oc3c(c2c1CNCc1ccccc1)CCCC3 | 5 | 1 | i | -11 | -4 | -2
COc1ccc(CCN(/C=C2\Sc3ccccc3C2=O)C(C)=O)cc1OC | -2 | -1 | + | 1 | -1 | -3
COc1ccc([C@H]2CC(=O)C[C@@H](CCn3cc(C)nn3)O2)cc1 | -2 | . | i | . | . | .
CCCCCNC(=O)C(c1ccc(OC)cc1)n1c(=O)c(-c2ccco2)nc2ccccc21 (centres undefined) | . | . | i | . | . | .
CCOC(=O)C1(C)CCN1C(=O)c1cc(-c2ccc(Cl)cc2)oc1C (centres undefined) | 0 | . | i | . | . | .
CCCCC1=CC2=C(c3ccco3)C(=O)C(C)(OC(=O)c3ccc(OC)cc3)C(=O)C2=CN1Cc1ccc2c(c1)OCO2 (centres undefined) | 28 | 2 | i | 55* | 1 | 24*
O=C(CCl)N1N=C(c2ccco2)CC1c1cccs1 (centres undefined) | 1 | 3 | i | 15 | 26* | -1
CC(=O)Nc1ccccc1C(=O)C(=O)Nc1ccc(C(=O)NCC2CCCO2)cc1 (centres undefined) | 1 | 0 | + | -5 | 2 | -1
COc1ncnc2c1ncn2CCCN1CCN(Cc2ccc(C)cc2)CC1 | 0 | . | i | . | . | .
Cc1ccc(NC(=S)N2CCC(NC(=O)c3ccco3)CC2)cc1C | -2 | 0 | i | -2 | 2 | -2
O=S(=O)(Nc1cccc(-c2ccc(N3CCCCCC3)nn2)c1)c1ccccc1F | 12 | 0 | i | 0 | 0 | 1
CC1Sc2ccc(S(=O)(=O)CCC(=O)NC(C)c3ccccc3)cc2NC1=O (centres undefined) | -1 | 1 | i | 8 | -2 | 0
Cc1cccc(NS(=O)(=O)c2cccc(C(=O)N3CCN(C/C=C/c4ccccc4)CC3)c2)c1 | -1 | 6 | i | . | . | 4
CC(=O)Nc1cc2c3c(cccc3c1)-c1ccccc1-2 | -5 | . | + | . | . | .
CN(C)CCCN(C(=O)c1cccs1)c1nc(-c2ccccc2)cs1 | -3 | 1 | + | 0 | -4 | 2
Cc1nnc2sc(COc3ccccc3)nn2c1=O | 2 | -1 | i | 15 | 1 | -1
COc1ccc(-c2cc(C(=O)N/N=C/c3ccc(OC)c(COCC(F)(F)C(F)F)c3)c3ccccc3n2)c(OC)c1 | 26 | 4 | i | 58* | 8 | 1
SMILES | NadD inh | PP5 inh | Myeloid diff MLP | HCV core dimer | Fh CTSL1 inh | PP1 inh
O=C(c1cc2c(c(-c3cccc(-c4ccc(F)cc4)c3)n1)[C@H](CCO)N(C(=O)c1ccc3c(c1)OCO3)C2)N1CCOCC1 | -3 | . | i | . | . | .
CN(C)c1ccc(CNC(=O)CCS(=O)(=O)c2ccc3c(c2)n(C)c(=O)c(=O)n3C)cc1 | -2 | 0 | i | -35 | 0 | 1
Cc1cc(N2CCCC2)ccc1/C=C1/C(=O)N(C)C(=S)N1C | 12 | 4 | + | -3 | -1 | -4
CC(=O)Nc1ccc(NC(=O)C2Cc3c(-c4ccc5c(c4)OCO5)ccnc3O2)cc1 (centres undefined) | 1 | . | i | . | . | .
CC(C)(C)c1ccc(OCC(=O)N2CCCCCC2)c(Br)c1 | -3 | 4 | i | 8 | 2 | 2
COC(=O)c1cc(C)nc2c1C(=O)C(=O)C=C2N1CCOCC1 | 7 | 7 | ? | 36 | 110* | 16*
O=C(NCc1ccccc1CN1CCOCC1)c1ccc(-n2cccn2)cc1 | -2 | . | i | . | . | .
COc1ccccc1N(CC(=O)NC1CCCC1)S(=O)(=O)c1ccc(C)cc1 | -4 | 3 | i | 3 | 0 | 0
O=C(O)c1cccc(Oc2ccc(C(=O)O)c([N+](=O)[O-])c2)c1 | 0 | . | i | . | . | .
CC(C)(C)c1ccc(Cn2c(=O)cnc3ccccc32)cc1 | -3 | 3 | i | 7 | -1 | 4
O=C(O)CCCNc1cc(N2CCN(C(=O)c3ccco3)CC2)c2noc3c2c1C(=O)c1ccccc1-3 | 13 | 6 | i | -102 | 7 | 7
O=C1C(Nc2ccc(O)cc2)=C/C(=N/S(=O)(=O)c2cccs2)c2ccccc21 | -6 | . | ? | . | . | .
COc1ccc(/C=N/n2cnc3c([nH]c4ccccc43)c2=O)cc1COc1ccccn1 | . | 0 | . | 4 | 26* | 3
Cc1nn(-c2ccccc2)c(Cl)c1C(=O)OCC(=O)NCCc1ccc(S(N)(=O)=O)cc1 | 2 | . | i | . | . | .
Cc1ccc(NC(=O)COC(=O)Cc2ccc(Br)cc2)cc1S(=O)(=O)N1CCOCC1 | -5 | . | i | . | . | .
Cc1nnc2ccc(-c3ccc(NS(=O)(=O)c4ccccc4)cc3)nn12 | 6 | . | i | . | . | .
COc1cc(N2Cc3ccccc3C2)ccc1C=O | 14 | 3 | i | 46* | -3 | 13
CC(=O)Nc1cc(-c2ccc(N3CCN(C)CC3)cc2)cn2c(-c3ccccc3)cnc12 | 4 | . | i | . | . | .
COc1cc(C(=O)C(=O)c2ccc(OC)c(OC)c2)ccc1O | -3 | . | i | . | . | .
N#Cc1c(N)n(CCNC(=O)c2ccccc2)c2nc3ccccc3nc12 | -3 | 0 | i | 6 | 3 | 0
Cc1cc(NC(=O)CSc2nc(-c3cccs3)cc(C(F)(F)F)n2)no1 | -1 | 1 | + | 1 | -4 | -4
Cc1cc2c(cc1C)NC(CC(=O)NCc1ccccc1)C(=O)N2 (centres undefined) | 1 | 1 | + | 7 | 7 | -1
Nc1ccc(CN2CCCCCC2)cc1 | -3 | -1 | + | -3 | 1 | -4
Cn1cccc1Cc1nnc(SCC(=O)Nc2ccccc2F)n1CCc1ccccc1 | -5 | 3 | + | 8 | 3 | -5
O=C(N/N=C/c1cc(Cl)cc([N+](=O)[O-])c1O)c1cc(-c2ccccn2)nc2ccccc12 | 32* | -1 | i | 11 | 4 | 2
CCn1c2ccccc2c2cc(/C=N/NC(=O)c3ccccc3C)ccc21 | 21 | 3 | . | 19 | 0 | 7

Compound activity: PubChem BioAssay, several laboratories
